The text below walks through data of ChEMBL document CHEMBL4004812, “Semisynthesis of (-)-Rutamarin Derivatives and Their Inhibitory Activity on Epstein-Barr Virus Lytic Replication” (J Nat Prod, 2017).

Each structure is given as a SMILES string. Active and inactive are the calls of the source. The calls are words filed in the database; no cut-off is given here.

Data set [1] concerns Human gammaherpesvirus 4. In words: Inhibition of TPA/sodium butyrate-induced EBV lytic DNA replication in human P3HR1 cells incubated for 48 hrs post TPA/sodium butyrate induction by real-time PCR method. It is filed as functional, cell-based. The note with it: for IC50: human gammaherpesvirus 4, P3HR-1, 48 h. A digest of the protocol:
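P3HR-1 cells were induced with TPA (20 ng/mL) plus sodium butyrate (0.3 mM) and given varied compound concentrations 3 h later. Total cellular DNA was purified 48 h postinduction. EBV DNA content was taken as (induced − noninduced) over the same difference in untreated cells, and IC50 was derived from the dose-response curve.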
In general terms: Real-time PCR tracks product formation cycle by cycle.

Data set [2] is described as follows: (§1) Cytotoxicity against human P3HR1 cells assessed as decrease in cell viability after 2 days by trypan blue staining-based light microscopic method. Also on record: species or system P3HR-1. The following applies: P3HR1 cells. Summed up: (§2)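 EBV-positive Burkitt's lymphoma P3HR-1 (clone 16) cells were grown in RPMI 1640 with 10% FBS, streptomycin and penicillin. They were exposed to the compounds, and viable cells were counted by Trypan blue exclusion under a light microscope 2 days post-treatment. Viability was expressed relative to untreated control cells, and CC50 was fitted from dose-response curves.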

A short description of data set [3]: Selectivity index, ratio of CC50 for human P3HR1 cells to IC50 for TPA/sodium butyrate-induced EBV lytic DNA replication. A digest of the protocol: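 SI = CC50/IC50. CC50 came from Trypan blue viability counts 2 days after treatment. IC50 came from EBV DNA content 48 h after TPA/butyrate induction of P3HR-1 cells, with compound added at 3 h.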
Data set [4] has as its system P3HR-1. As to the kind of experiment: Cytotoxicity against human P3HR1 cells assessed as decrease in cell viability at 10 uM after 2 days by trypan blue staining-based light microscopic method. The following applies: p3hr-1, 48 h. A digest of the protocol:
as §2

The subject of data set [5] is P3HR-1. Described as §1. The note with it: p3hr-1, 48 h. Summed up:
as §2

`C=CC(C)(C)c1cc2cc3c(cc2oc1=O)O[C@@H](C(C)(C)OC(=O)NCCOC(C)=O)C3`: the inhibition entry in data set [1] was “Active”.

Take `C=CC(C)(C)c1cc2cc3c(cc2oc1=O)O[C@@H](C(C)(C)OC(=O)CNCCc1ccc(F)cc1)C3`: the half-maximal cytotoxic concentration (CC50) (as a rule, the concentration at which the toxic effect on the cells reaches its halfway point) at 48 h in data set [2] stood at 42.6 µM. Also, the IC50 (as a rule, the concentration at which inhibition is half-maximal) in data set [1] was 0.76 µM. Besides, in data set [3], the “Ratio CC50/IC50” value was found to be 56.

As to `C=CC(C)(C)c1cc2cc3c(cc2oc1=O)OC(C(C)(C)OC(=O)OCCc1scnc1C)C3` (stereo not drawn), the inhibition result in data set [1] was “Active”.

Consider `C=CC(C)(C)c1cc2cc3c(cc2oc1=O)O[C@@H](C(C)(C)OC(=O)NCCN)C3`, for which the inhibition entry in data set [1] was “Active”.

As to `C=CC(C)(C)c1cc2cc3c(cc2oc1=O)O[C@@H](C(C)(C)OC(=O)CNCc1ccco1)C3`, in data set [1], the inhibition result was “Active”.

As for `C=CC(C)(C)c1cc2cc3c(cc2oc1=O)O[C@@H](C(C)(C)OC(=O)CCl)C3`, the Activity entry in data set [4] is recorded as “Toxic”.

On to `C=CC(C)(C)c1cc2cc3c(cc2oc1=O)O[C@@H](C(C)(C)OC(=O)c1ccccc1)C3`, for which the CC50 at 48 h in data set [2] was determined as 370 µM. Further, in data set [1], the midpoint of inhibition, the IC50, lay at 4.5 µM. For the same compound, in data set [3], the “Ratio CC50/IC50” value stood at 83.

`C=CC(C)(C)c1cc2cc3c(cc2oc1=O)O[C@@H](C(C)(C)OC(=O)CNC1CCCC1)C3`: in data set [2], the CC50 at 48 h amounted to 40.8 µM. Moreover, in data set [1], the half-inhibitory concentration (IC50) is 2 µM. Further, in data set [3], the Ratio CC50/IC50 is above 20.

As for `C=CC(C)(C)c1cc2cc3c(cc2oc1=O)O[C@@H](C(C)(C)OC(=O)C=C(C)C)C3`, the CC50 at 48 h in data set [2] was above 100 µM. The midpoint of inhibition in data set [1], the IC50, lay at 2.1 µM. The “Ratio CC50/IC50” value in data set [3] is recorded as above 47.

Regarding `C=CC(C)(C)c1cc2cc3c(cc2oc1=O)O[C@@H](C(C)(C)OC(C)=O)C3`, in data set [2], the CC50 at 48 h is above 140 µM. In addition, 13.8 µM corresponded to half-maximal inhibition in data set [1] (IC50). In addition, the “Ratio CC50/IC50” value in data set [3] is above 10.

Turning to `C=CC(C)(C)c1cc2cc3c(cc2oc1=O)O[C@@H](C(C)(C)OC(=O)OCCN1C(=O)c2ccccc2C1=O)C3`, the CC50 at 48 h in data set [2] was above 100 µM. Also, the IC50 in data set [1] is 0.83 µM. Also, the “Ratio CC50/IC50” value in data set [3] is above 120.

For `C=CC(C)(C)c1cc2cc3c(cc2oc1=O)O[C@@H](C(C)(C)OC(=O)NCCC#N)C3`, the inhibition result in data set [1] was “Active”.

As for `C=CC(C)(C)c1cc2cc3c(cc2oc1=O)O[C@@H](C(C)(C)OC(=O)NCCO)C3`, the inhibition entry in data set [1] was “Active”.

For `C=CC(C)(C)c1cc2cc3c(cc2oc1=O)O[C@@H](C(C)(C)OC(=O)NCCc1ccc(F)cc1)C3`, it took 1.4 µM to reach half-maximal inhibition in data set [1] (IC50).

On to `C=CC(C)(C)c1cc2cc3c(cc2oc1=O)O[C@@H](C(C)(C)OC(=O)CNCCCC)C3`, for which, in data set [5], the Activity result is reported as “Toxic”. Also, in data set [1], the inhibition result was “Active”. Moreover, the “Ratio CC50/IC50” value in data set [3] was below 3.

With `C=CC(C)(C)c1cc2cc3c(cc2oc1=O)O[C@H](C(C)(C)OC(C)=O)C3`, the CC50 at 48 h in data set [2] is above 150 µM. In addition, the IC50 in data set [1] was 7 µM. Besides, the “Ratio CC50/IC50” value in data set [3] is reported as above 21.

On to `C=CC(C)(C)c1cc2cc3c(cc2oc1=O)O[C@@H](C(C)(C)OC(=O)OCc1ccccn1)C3`, for which the inhibition entry in data set [1] is “Active”.

As to `C=CC(C)(C)c1cc2cc3c(cc2oc1=O)O[C@@H](C(C)(C)OC(=O)OCCc1ccncc1)C3`, the CC50 at 48 h in data set [2] turned out to be 67.6 µM. Besides, 0.32 µM corresponded to half-maximal inhibition in data set [1] (IC50). For the same compound, the “Ratio CC50/IC50” value in data set [3] is given as 211.

`C=CC(C)(C)c1cc2cc3c(cc2oc1=O)O[C@@H](C(C)(C)OC(=O)OCCc1ccccc1)C3`: the Activity entry in data set [5] is “Toxic”. In data set [1], the inhibition result is “inactive”.

For `C=CC(C)(C)c1cc2cc3c(cc2oc1=O)O[C@@H](C(C)(C)OC(=O)OCCc1ccccn1)C3`, in data set [2], the CC50 at 48 h is 42.7 µM. Besides, the IC50 in data set [1] was 6.2 µM. Moreover, in data set [3], the “Ratio CC50/IC50” value is on record as 7.

As to `C=CC(C)(C)c1cc2cc3c(cc2oc1=O)O[C@@H](C(C)(C)OC(=O)OCCc1ccc(CC)cn1)C3`, the CC50 at 48 h in data set [2] came out at 1200 µM. In data set [1], this compound yielded a half-maximal inhibitory concentration (IC50) of 1.5 µM. Besides, the “Ratio CC50/IC50” value in data set [3] is listed as 801.

Consider `C=CC(C)(C)c1cc2cc3c(cc2oc1=O)O[C@@H](C(C)(C)OC(=O)NCCCCN)C3`, for which the inhibition entry in data set [1] is “Active”.

Consider `C=CC(C)(C)c1cc2cc3c(cc2oc1=O)O[C@@H](C(C)(C)OC(=O)CNC)C3`, for which, in data set [5], the Activity entry is “Toxic”. Moreover, in data set [1], the inhibition result was “Active”. In data set [3], the “Ratio CC50/IC50” value is on record as below 3.

Consider `C=CC(C)(C)c1cc2cc3c(cc2oc1=O)O[C@@H](C(C)(C)OC(=O)CNCC1CCCO1)C3` (stereo partly drawn), for which the inhibition result in data set [1] was “Active”.

In data set [1], `C=CC(C)(C)c1cc2cc3c(cc2oc1=O)O[C@@H](C(C)(C)O)C3` yielded an IC50 of 69.9 µM.

For `C=CC(C)(C)c1cc2cc3c(cc2oc1=O)O[C@@H](C(C)(C)OC(=O)CNCC)C3`, the Activity entry in data set [5] is listed as “Toxic”. Moreover, the inhibition entry in data set [1] was “Active”. Also, the “Ratio CC50/IC50” value in data set [3] is on record as below 3.
